Activity calls are given as the source filed them.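 How the source made its calls: active means growth inhibition above a set limit, 3 SD over mean compound inhibition, in both replicates (cut at about 43% in these data); inconclusive means above the limit in only one replicate; inactive means at or below the limit in both replicates.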
Experiment: Restrictive medium S. cerevisiae growth inhibition, OD615, pilot screen of yeast lifespan reduction project, restrictive growth control (AID 706);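 further: modified DeaD lifespan yeast strain shifted to restrictive glucose medium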
Settings: OD615, 48 h, at 10 µM, hits give high values
Method in brief: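 material = engineered S. cerevisiae DeaD strain | medium = glucose-based CSMM-D restrictive medium | times = 4 h pre-incubation, 48 h exposure at 30 °C | technique = OD615 absorbance reading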

Growth inhibition, inactive:
O=C(NCc1ccco1)c1cc(S(=O)(=O)N2CCOCC2)ccc1Cl -8.34%
CCCCCOC(=O)NCC(O)c1ccccc1 (centres undefined) -8.97%
CC(NC(=O)c1ccc(Cl)cc1)C(=O)N1CCCCC1 (centres undefined) 0.39%
CCOc1ccc(S(=O)(=O)Nc2ccccc2C(=O)NCC2CCCO2)cc1 (centres undefined) -16.7%
CCOC(=O)c1sc2nc(NC(=O)c3cccs3)sc2c1C -2.37%
Cc1noc(C)c1S(=O)(=O)NC1CCN(Cc2ccccc2)CC1 -2.23%
CCOC(=O)c1ccccc1NC(=O)C1COc2ccccc2O1 (centres undefined) -30.7%
CCOC(=O)N1CCC(NC(=O)C2CCN(Cc3nc(-c4ccc(CC)cc4)oc3C)CC2)CC1 -7.78%
Cc1ccc(C2CC(c3cccc(C)c3)n3ncnc3N2)cc1 (centres undefined) 15.5%
CCN1C(=O)C(O)(CC(=O)c2ccc3c(c2)OCCO3)c2ccccc21 (centres undefined) -5.33%
CN(C)c1nc(N)nc(-c2cccnc2)n1 3.66%
CCOC(=O)c1cccc(NC(=O)CNC(=O)C2CCCCC2)c1 2.92%
Cn1cc(S(=O)(=O)Nc2ccc(F)cc2F)c(=O)n(C)c1=O 0.815%
O=C1NCCCC1C(=O)NCCNC(=O)C(F)(F)F (centres undefined) -0.705%
CCc1ccc(C2CC(c3cccc(Cl)c3)n3nc(N)nc3N2)cc1 (centres undefined) 10.4%
CN1CCN(C(=O)c2ccccc2NC(=O)Cc2ccccc2)CC1 1.69%
Cc1nnc(Sc2nc3c(c(=O)[nH]c(=O)n3C)n2Cc2ccccc2Cl)s1 -9.02%
CN(C)CCNC(=O)c1cc2cc(Br)ccc2oc1=O -8.59%
CCOc1ccc(C2CC(c3cccc(OC)c3)Nc3ncnn32)cc1 (centres undefined) -1.26%
COc1ccc(C(=O)N2CCC(C(=O)Nc3cccc(C)c3)CC2)cc1OC -15.3%
CCOC(=O)C1C(=O)N(C(=O)c2cncc(Br)c2)CC1c1ccccc1 (centres undefined) 8.88%
O=C(Nc1nnc(-c2ccc(Cl)cc2)o1)c1ccccc1Br 20.1%
O=C(O)c1cccc2c1C(=O)N(C1CCCCC1)C2 -5.79%
CCOC(=O)C1CCCN(C(=O)Cn2nc(CC)n3c(cc4sccc43)c2=O)C1 (centres undefined) -9.06%
CCOCCCNC(=O)C(c1ccc(C)cc1)N(Cc1ccc2c(c1)OCO2)C(=O)CNC(C)=O (centres undefined) 0.77%
CSc1ccc(Cl)c(C(=O)NCc2ccco2)c1 8.44%
O=C(CSc1ncnc2c1oc1ccccc12)Nc1cccc(C(F)(F)F)c1 -15.6%
O=C(Nc1ccc(-c2nc3cccnc3s2)cc1)c1ccco1 9.91%
O=C(O)CN1C(=O)C2C3C=CC(C3)C2C1=O (centres undefined) -14.5%
CCCn1c(N2CCN(Cc3cccc(C)c3)CC2)nc2c1c(=O)[nH]c(=O)n2C 2.15%
O=C(O)CC(CNS(=O)(=O)c1ccccc1)c1ccccc1 (centres undefined) 1.5%
CC1Cc2nc(SCC(=O)OCc3ccccc3)n(C)c(=O)c2S1 (centres undefined) 1.86%
C=CCn1c(=O)c(C(=O)Nc2ccccc2OC)c(O)c2ccccc21 -2.46%
O=C(NCC1CCCO1)c1ccc(CS(=O)(=O)c2ccc(Br)cc2)o1 (centres undefined) -13.1%
Oc1cc(Cc2ccccc2)cnc1CN1CCCCC1 2.06%
CCOc1ccccc1NC(=O)CSc1nnc(-c2ccccn2)n1Cc1ccco1 11.5%
COc1ccc(OC)c2sc(NC(=O)c3ccc(S(=O)(=O)N(C)C)cc3)nc12 -17.2%
O=C(CN1C(=O)c2ccccc2S1(=O)=O)NC1CCCCCC1 -5%
CCN(CCC(=O)Nc1cc(OC)cc(OC)c1)Cc1ccccc1 -14.7%

Source: PubChem BioAssay
